Data set [1] can be described thus: Inhibition of Mycobacterium tuberculosis FabG4 assessed as reduction in NADH to NAD+ conversion using acetoacetyl-CoA substrate by UV-visible spectrophotometry. An outline of the steps:
(§1)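 50 mM HEPES pH 7.4 at 25 °C with 1 µM FabG4, 0.2 mM β-NADH, 0.5 mM acetoacetyl-CoA and 5% methanol. Started with substrate; A340 decrease read every 2 min. IC50 taken graphically from dose-response plots. Mode found by varying NADH at three inhibitor levels, using Lineweaver-Burk plots.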

A short description of data set [2]: Inhibition of Mycobacterium tuberculosis HtdX using crotonoyl-CoA substrate by UV-visible spectrophotometry. A digest of the protocol: (§2)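 50 mM HEPES pH 7.5 with 100 mM NaCl at 25 °C, containing 100 nM HtdX, 10 µM crotonoyl-CoA and 5% methanol. Started with substrate; A263 decrease read every 2 min. IC50 taken graphically from dose-response plots. Mode found by varying crotonoyl-CoA at three inhibitor levels, using Lineweaver-Burk plots.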

For data set [3], the system named is Mycobacterium tuberculosis. The experiment in a line: Competitive inhibition of Mycobacterium tuberculosis FabG4 assessed as reduction in NADH to NAD+ conversion using acetoacetyl-CoA substrate and varying NADH levels by UV-visible spectrophotometry. An outline of the steps: as §1
The subject of data set [4] is Mycobacterium tuberculosis. The experiment in a line: Binding affinity to Mycobacterium tuberculosis FabG4 assessed as first binding constant at 25 degC by isothermal titration calorimetry. An outline of the steps: (§3)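 FabG4 at 4.5 µM in 50 mM HEPES pH 7.4 in the cell, titrated at 25 °C with 500 µM ligand in 5% methanol-buffer (0.4 µL then 19 × 2 µL, 120 s spacing). Buffer-ligand reference titration subtracted. Two sequential binding events, per monomer of the homodimer.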
Background: In ITC the heat of successive injections is recorded.

Data set [5] concerns Mycobacterium tuberculosis. The experiment in a line: Binding affinity to Mycobacterium tuberculosis FabG4 assessed as second binding constant at 25 degC by isothermal titration calorimetry. A digest of the protocol: as §3
The test system of data set [6] is Mycobacterium tuberculosis. The experiment in a line: Induction of changes in secondary structure of Mycobacterium tuberculosis FabG4 assessed as helix level at 50 uM by CD spectroscopy (reference value: 25.9%).
Data set [7] relates to Mycobacterium tuberculosis. The experiment in a line: Induction of changes in secondary structure of Mycobacterium tuberculosis FabG4 assessed as beta-sheet level at 50 uM by CD spectroscopy (reference value: 6%).
Data set [8] relates to Mycobacterium tuberculosis. The experiment in a line: Induction of changes in secondary structure of Mycobacterium tuberculosis FabG4 assessed as turns level at 50 uM by CD spectroscopy (reference value: 34.6%).
Data set [9] relates to Mycobacterium tuberculosis. The experiment in a line: Induction of changes in secondary structure of Mycobacterium tuberculosis FabG4 assessed as unordered level at 50 uM by CD spectroscopy (reference value: 33.5%).
Data set [10] concerns Mycolicibacterium smegmatis. The experiment in a line: Antimycobacterial activity against Mycobacterium smegmatis str. MC2 155 assessed as inhibition of microbial growth incubated for 24 hrs by REMA method. The data set is classed as functional. As to conditions: str. MC2 155, 24 h. An outline of the steps: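 M. smegmatis mc2155 grown in 7H9 broth with 0.2% glycerol and 0.05% Tween 80 at 37 °C, 120 rpm, to mid-log (OD595 ~0.5). Diluted to OD595 0.0005 and exposed to drug for 24 h at 37 °C. Then 0.02% resazurin added for 40 min. MIC is the lowest concentration preventing the blue-to-pink change. Two repeats, averaged.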

Data set [11] is described as follows: Drug metabolism in culture media assessed as isoniazid release in presence of Mycobacterium smegmatis str. MC2 155 incubated for 24 hrs by HPLC method. The format is physicochemical. A digest of the protocol: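 Compound incubated in culture medium with M. smegmatis for 24 h. Culture then lyophilised, redissolved and run on HPLC (100% methanol eluent, 1.2 mL/min), checking for an isoniazid peak.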

Data set [12] has as its system Mycolicibacterium smegmatis. The experiment in a line: Inhibition of biofilm formation of Mycobacterium smegmatis str. MC2 155 at 20 ug/ml incubated at 37 degC without shaking for 4 weeks. The format is functional. The note with it: str. MC2 155, 672 h. An outline of the steps: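 M. smegmatis mc2155 planktonic culture inoculated at 1% into Sauton's minimal medium without Tween-80. Inhibitor at 5, 10, 20, 50 and 100 µg/mL, with a no-inhibitor control. Plates sealed and held static at 37 °C for 4 weeks; biofilm formation assessed visually.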

The subject of data set [13] is Mycobacterium tuberculosis. The experiment in a line: Competitive inhibition of Mycobacterium tuberculosis HtdX using varying crotonoyl-CoA substrate by UV-visible spectrophotometry. An outline of the steps: as §2
The subject of data set [14] is Mycobacterium tuberculosis. The experiment in a line: Binding affinity to Mycobacterium tuberculosis HtdX assessed as binding constant at 25 degC by isothermal titration calorimetry. A digest of the protocol:
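HtdX at 10 µM in 50 mM HEPES pH 7.5 with 100 mM NaCl in the cell, titrated at 25 °C with 500 µM ligand in 5% methanol-buffer (0.4 µL then 19 × 2 µL). Buffer-ligand reference subtracted. Isotherm fitted to a one-site model.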

Data set [15] has as its system Mycobacterium tuberculosis. The experiment in a line: Induction of changes in secondary structure of Mycobacterium tuberculosis HtdX assessed as helix level at 50 uM by CD spectroscopy (reference value: 12.2%).
Data set [16] deals with Mycobacterium tuberculosis. The experiment in a line: Induction of changes in secondary structure of Mycobacterium tuberculosis HtdX assessed as beta-sheet level at 50 uM by CD spectroscopy (reference value: 40.1%).
In data set [17] the test system is Mycobacterium tuberculosis. The experiment in a line: Induction of changes in secondary structure of Mycobacterium tuberculosis HtdX assessed as turns level at 50 uM by CD spectroscopy (reference value: 12.6%).
The subject of data set [18] is Mycobacterium tuberculosis. The experiment in a line: Induction of changes in secondary structure of Mycobacterium tuberculosis HtdX assessed as unordered level at 50 uM by CD spectroscopy (reference value: 35.2%).

These results are taken from ChEMBL document CHEMBL3588761, “Design, synthesis and characterization of dual inhibitors against new targets FabG4 and HtdX of Mycobacterium tuberculosis” (Eur J Med Chem, 2015).

Calls of active or inactive are those of the source.

In the case of `O=C(NNC(=O)[C@@H]1C(=O)N(c2ccccc2)[C@H]1c1ccncc1)c1ccncc1` (relative stereo), the IC50 in data set [1] (read-out: IC50) stood at 15.2 µM; in [2] (read-out: IC50), 22.3 µM. In addition, the inhibition result in data set [3] was “Active”. Moreover, the K was found to be 2.98 ×10⁵ /M in data set [4] and 1.15 ×10³ /M in data set [5]. Further, the Activity in [6] was 30%; in data set [7], 5.7%; in [8], 29.8%; in data set [9], 34.4%. Besides, the MIC in data set [10] amounted to 15 µg/mL. For the same compound, the Drug metabolism entry in data set [11] is “metabolite_notdetected”. Besides, at 20 µg/mL the inhibition in data set [12] was 100%.

For `O=C1[C@@H](CO)[C@H](c2ccncc2)N1c1ccccc1` (relative stereo), the figures for the IC50 in data set [1] (read-out: IC50) and in data set [2] were 666 µM and “Not Active”, respectively.

Turning to `O=C(NNC(=O)[C@@H]1C(=O)N(c2ccccc2)[C@H]1c1ccco1)c1ccncc1` (relative stereo), the half-inhibitory concentration (IC50) in data set [1] (read-out: IC50) is 27.6 µM; in data set [2] (read-out: IC50) it was 17.6 µM. Moreover, the MIC in [10] turned out to be 15 µg/mL.

On to `O=C(NNC(=O)[C@@H]1C(=O)N(c2ccccc2)[C@H]1c1ccncc1)c1ccccc1` (relative stereo), for which the IC50 is 39.9 µM in data set [1] (read-out: IC50) and “Not Active” in data set [2].

As to `O=C(O)[C@@H]1C(=O)N(c2ccccc2)[C@H]1c1cccs1` (relative stereo), the IC50 entry in data set [1] and in data set [2] was “Not Active” in each case.

Turning to `O=C(O)[C@@H]1C(=O)N(c2ccccc2)[C@H]1c1ccncc1` (relative stereo), the IC50 in [1] (read-out: IC50) is 64.3 µM; in data set [2], “Not Active”.

Turning to `NNC(=O)c1ccncc1` [ISONIAZID], the MIC in [10] came out at 10 µg/mL.

For `O=C(O)[C@@H]1C(=O)N(c2ccccc2)[C@H]1c1ccco1` (relative stereo), the IC50 result in data set [1] and in data set [2] was “Not Active” in each case.

With `O=C(NNC(=O)[C@@H]1C(=O)N(c2ccccc2)[C@H]1c1cccs1)c1ccncc1` (relative stereo), the IC50 in data set [1] (read-out: IC50) stood at 26.1 µM; in data set [2] (read-out: IC50), 10.3 µM. In addition, the inhibition result in data set [13] is “Active”. Further, the K in data set [14] is 4.21 ×10⁵ /M. The Activity is 11.1% in [15], 50.6% in data set [16], 2.6% in data set [17] and 35.7% in [18]. Moreover, in [10], the MIC came out at 20 µg/mL.

A word on the IC50: it is the midpoint of a concentration-inhibition curve. Usually inhibition stands for the drop in the measured response relative to a control, in per cent. As usually defined, the MIC is the smallest concentration in the dilution series that meets the test's criterion for growth inhibition.
